# Measurements collected from several papers.
# Target: Tyrosine-protein kinase ZAP-70 (ZAP70, Homo sapiens, UniProt P43403)
# Sequence (P43403 1-619, as in one of the studies): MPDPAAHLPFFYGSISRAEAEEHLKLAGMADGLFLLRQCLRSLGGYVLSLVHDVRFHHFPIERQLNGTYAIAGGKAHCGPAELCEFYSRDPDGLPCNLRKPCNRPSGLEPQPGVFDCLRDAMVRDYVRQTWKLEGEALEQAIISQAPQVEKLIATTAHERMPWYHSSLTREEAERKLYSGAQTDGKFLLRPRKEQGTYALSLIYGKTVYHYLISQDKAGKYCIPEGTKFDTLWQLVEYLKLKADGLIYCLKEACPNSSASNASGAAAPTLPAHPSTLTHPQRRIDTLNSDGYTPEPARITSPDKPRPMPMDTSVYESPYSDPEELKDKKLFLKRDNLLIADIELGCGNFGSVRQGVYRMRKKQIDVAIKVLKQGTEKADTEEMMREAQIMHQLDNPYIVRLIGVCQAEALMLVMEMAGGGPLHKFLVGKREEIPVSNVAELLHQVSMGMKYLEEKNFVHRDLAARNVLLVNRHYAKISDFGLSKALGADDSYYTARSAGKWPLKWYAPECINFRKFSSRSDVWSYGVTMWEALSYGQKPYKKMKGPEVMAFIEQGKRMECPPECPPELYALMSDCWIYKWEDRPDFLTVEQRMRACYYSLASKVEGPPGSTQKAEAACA
Compound,observed,technique,tested at,remaining binding
COc1ncc2cc3ccccc3nc2c1C#N,cell-free assay,competition with immobilised ligand,5 µM,88%
c1cnn2ncc(-c3ccnc(N4CCC45COC5)n3)c2c1,binding,,1 µM,80%
FC(F)(F)Oc1cccc(-c2cnc3ccc(-c4ccncc4)nn23)c1,binding,competition with immobilised ligand,5 µM,69%
C[C@@H]1CCN(c2nccc(-c3cnn4ncccc34)n2)C1,binding,,1 µM,75%
Nc1ncc2c(n1)-c1c([nH]c3ccc(C#CC4CC4)cc13)CCCC2,binding,competition with immobilised ligand,1 µM,92%
O=C(c1ccc(Nc2nccc(-c3cc4ccccc4s3)n2)cc1)N1CCC(N2CCCC2)CC1,binding,competition with immobilised ligand,1 µM,15%
Cc1nc(C2CCN(C(=O)c3ccc(OC(F)(F)F)cc3N)CC2)c2ncc(N3CCN(C)CC3)cc2n1,cell-free assay,competition with immobilised ligand,1 µM,100%
O=C(Nc1c[nH]nc1C(=O)NC1CCNCC1)c1cc(F)cc(F)c1,binding,competition with immobilised ligand,1 µM,87%
O=C(O)[C@@H]1[C@@H](Cn2nnc3ccccc3c2=O)CC[C@H]1C(=O)c1ccc(OCCC2CCOCC2)cc1,cell-free assay,competition with immobilised ligand,1 µM,99%
C[C@@H]1CN(c2ccc3ncc(-c4ccc5[nH]nc(C6CC6)c5c4)n3n2)C[C@H](C)O1,binding,competition with immobilised ligand,50 nM,100%
C[C@@H](c1cccc(C#N)c1)n1cc(Cl)cc(C(N)=O)c1=N,cell-free assay,competition with immobilised ligand,1 µM,84%
CNC(=O)[C@@H]1CC[C@@H](n2c(-c3ccc4cnccc4c3)nc3ccc(C(=O)NCc4cccc(C(N)=O)c4)cc32)C1,binding,competition with immobilised ligand,1 µM,100%
C=CC(=O)N1CCC(C(=O)NCC(=O)N2CCN(c3nc(-c4cnc(N)nc4C(F)F)nc(N4CCOCC4)n3)CC2)CC1,binding,competition with immobilised ligand,1 µM,100%
N[C@@H]1CCN(c2nccc(-c3cnn4ncccc34)n2)C1,binding,,1 µM,53%
O=C(NCCCC1CCCCC1)c1ccc(CNC(=O)c2cnn(-c3ccccc3)c2C(F)(F)F)cc1,cell-free assay,competition with immobilised ligand,0.1 µM,100%
C[C@@H](c1ccc(-n2cnc3c(N)ncnc32)cc1)N1CCc2nn(C)c(Cc3ccccc3)c2C1=O,binding,competition with immobilised ligand,0.1 µM,94%
O=C(NCCCN1CCOCC1)c1ccc(Nc2ncc(Cl)c(-c3ccc(Cl)s3)n2)cc1,binding,competition with immobilised ligand,1 µM,88%
CN(c1nccc(-c2cnn3ncccc23)n1)C1CC1,binding,,1 µM,100%
CCN1CCN(Cc2ccc(C(=O)Nc3ccc(C)c(Oc4ccc5c(c4)CC(=O)N5)c3)cc2C(F)(F)F)CC1,binding,competition with immobilised ligand,1 µM,100%
CCOC(=O)c1cc2cc(-c3cc(C(=O)NCc4ccc(C(=O)O)cc4)nn3C)ccc2[nH]1,cell-free assay,competition with immobilised ligand,0.1 µM,98%
CN(C)c1nccc(-c2cnc3ncccn23)n1,binding,,1 µM,90%
CS(=O)(=O)NCC[C@H](NC(=O)c1cncc2c1cnn2-c1ccc(F)cc1)c1ccnc(S(C)(=O)=O)c1,cell-free assay,competition with immobilised ligand,1 µM,80%
Cc1cnn2ncc(-c3ccnc(N(C)C)n3)c2c1,binding,,1 µM,100%
O=C(c1ccc(Nc2ncc(Cl)c(-c3cc4ccccc4s3)n2)cc1)N1CCC(N2CCCC2)CC1,binding,competition with immobilised ligand,1 µM,10%
COc1ccnn2ncc(-c3ccnc(N(C)C)n3)c12,binding,,1 µM,86%
O=C(N1CCS(=O)(=O)CC1)N1C[C@H](c2ccc(OC(F)(F)F)cc2)C[C@H](c2nc(C3CC3)no2)C1,cell-free assay,competition with immobilised ligand,1 µM,90%
